Key:
Homo sapiens [1] = test: Toxicity in healthy human assessed as occurrence of vomiting at 50 mg, po administered as single dose relative to control; type: organism-based; conditions: in vivo
Homo sapiens [2] = test: Toxicity in healthy human assessed as occurrence of vomiting at 75 mg, po administered as single dose relative to control; type: organism-based; conditions: in vivo
Homo sapiens [3] = test: Toxicity in healthy human assessed as occurrence of increase in alanine aminotransferase level at 1 mg, po administered as single dose relative to control; type: organism-based; conditions: in vivo
Homo sapiens [4] = test: Toxicity in healthy human assessed as occurrence of frequent bowel movements at 1 mg, po administered as single dose relative to control; type: organism-based; conditions: in vivo
[5] = Mean residence time in healthy human at 5 mg, po administered as single dose coadministered with 100 mg of ritonavir; type: ADME, organism-based; conditions: in vivo
[6] = Apparent volume of distribution at steady state in high fat fed healthy human at 50 mg, po administered as single dose coadministered with 100 mg of ritonavir; type: ADME, organism-based; conditions: in vivo, read-out: Vss/F
Method in brief: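 Fed cohort: healthy males ate an FDA-recipe high-fat breakfast (about 150/250/500-600 cal from protein/carbohydrate/fat) 30 min before a 50 mg oral dose of BILR 355 in PEG solution. Ritonavir 100 mg was given 10 h before and with the dose. Plasma was sampled over 144 h and assayed by LC-MS/MS. Noncompartmental analysis gave Cmax and Vz/F. Vss/F = CL/F·(MRTp.o. − 1/Ka).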

Homo sapiens [7] = test: Ratio of AUC (0 to infinity) in human at 12.5 mg, po in presence of 100 mg of ritonavir to AUC (0 to infinity) in human at 12.5 mg, po; type: ADME, organism-based; conditions: in vivo
Homo sapiens [8] = test: Toxicity in healthy human assessed as occurrence of diarrhea at 50 mg, po administered as single dose coadministered with 100 mg of ritonavir; type: organism-based; conditions: in vivo
Homo sapiens [9] = test: Toxicity in healthy human assessed as occurrence of maculopapular rash at 37.5 mg, po administered as single dose coadministered with 100 mg of ritonavir; type: organism-based; conditions: in vivo
Homo sapiens [10] = test: Toxicity in healthy human assessed as occurrence of maculopapular rash at 62.5 mg, po administered as single dose coadministered with 100 mg of ritonavir; type: organism-based; conditions: in vivo
Homo sapiens [11] = test: Toxicity in healthy human assessed as occurrence of maculopapular rash at 100 mg, po administered as single dose; type: organism-based; conditions: in vivo
Homo sapiens [12] = test: Ratio of half life in human at 75 mg, po in presence of 100 mg of ritonavir to half life in human at 75 mg, po; type: ADME, organism-based; conditions: in vivo
Homo sapiens [13] = test: Toxicity in healthy human assessed as occurrence of abdominal pain at 100 mg, po administered as single dose relative to control; type: organism-based, Abdomen; conditions: in vivo
[14] = AUC (0 to infinity) in healthy human at 87.5 mg, po administered as single dose coadministered with 100 mg of ritonavir; type: ADME, organism-based; design: dose 87.5 mg, time infinity, route oral; conditions: plasma
Method in brief: (§1)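 Healthy male volunteers, fasted. Ritonavir 100 mg given 10 h before and again together with single oral BILR 355 in PEG solution. EDTA plasma sampled predose to 144 h. LC-MS/MS assay after protein precipitation. Noncompartmental analysis, AUC by linear up/log down trapezoidal rule; Vss = CL/F·(MRTp.o. − 1/Ka).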

[15] = AUC (0 to last) in healthy human at 12.5 mg, po administered as single dose coadministered with 100 mg of ritonavir; type: ADME, organism-based; design: dose 12.5 mg, time 0 - last, route oral; conditions: plasma; method in brief: as §1
[16] = AUC (0 to last) in healthy human at 25 mg, po administered as single dose coadministered with 100 mg of ritonavir; type: ADME, organism-based; design: dose 25 mg, route oral, time 0 - last; conditions: plasma; method in brief: as §1
Homo sapiens [17] = test: Toxicity in healthy human assessed as occurrence of headache at 50 mg, po administered as single dose relative to control; type: organism-based; conditions: in vivo

MRT [5]: 24.8 h | Vd/F [6]: 81.4 L | Ratio (Homo sapiens [7]): 31 | Ratio (Homo sapiens [12]): 5.4 | AUC(0-inf) [14]: 11800 ng·h/mL | AUC(0-t) [15]: 1680 ng·h/mL | AUC(0-t) [16]: 4140 ng·h/mL
SMILES: CCN1c2ncc(CCOc3cc[n+]([O-])c4ccccc34)cc2C(=O)N(C)c2cccnc21 [BILR 355]
Activity (Homo sapiens [1]): 0% | Activity (Homo sapiens [2]): 0% | Activity (Homo sapiens [3]): 0% | Activity (Homo sapiens [4]): 0% | Activity (Homo sapiens [8]): 0% | Activity (Homo sapiens [9]): 16.7% | Activity (Homo sapiens [10]): 0% | Activity (Homo sapiens [11]): 0% | Activity (Homo sapiens [13]): 0% | Activity (Homo sapiens [17]): 16.7%
